Here are results for 1 compound from ChEMBL document CHEMBL4014261, “Design, Synthesis, and Antimicrobial Evaluation of a Novel Bone-Targeting Bisphosphonate-Ciprofloxacin Conjugate for the Treatment of Osteomyelitis Biofilms” (J Med Chem, 2017).

Converted amounts (≈) assume the structure as drawn. The source made the active and inactive calls. No cut-off for these calls is given here.

Data set [1] concerns Staphylococcus aureus. Put plainly: Antibacterial activity against methicillin-sensitive Staphylococcus aureus isolate 1 planktonic cells after 24 hrs by microdilution assay. Type of data set: functional. Conditions: isolate 1, 24 h. The essentials: (§1)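 Planktonic cells at 1 × 10^5 CFU/mL were exposed to compound, and A580 was read at 0 h and after 24 h at 37 °C with shaking. Controls were medium plus microbes, with 1% (v/v) DMSO where the solvent was used. Relative cell number was calculated against the control. Results were confirmed by subculture in fresh medium (48 h, 37 °C) and plating. Conjugate concentrations were expressed as parent-antibiotic equivalents.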

For data set [2], the system named is Staphylococcus aureus. The data set is described as follows: Antibacterial activity against methicillin-sensitive Staphylococcus aureus isolate 2 planktonic cells after 24 hrs by microdilution assay. The note with it: isolate 2, 24 h. Type of data set: functional. The essentials: as §1
For data set [3], the system named is Staphylococcus aureus. The data set is described as follows: Antibacterial activity against methicillin-sensitive Staphylococcus aureus isolate 3 planktonic cells after 24 hrs by microdilution assay. The data set is classed as functional. The note with it: isolate 3, 24 h. The essentials: as §1
In data set [4] the test system is Staphylococcus aureus. Put plainly: Antibacterial activity against methicillin-sensitive Staphylococcus aureus isolate 4 planktonic cells after 24 hrs by microdilution assay. The note with it: isolate 4, 24 h. Type of data set: functional. The essentials: as §1
The subject of data set [5] is Staphylococcus aureus. The data set is described as follows: Antibacterial activity against methicillin-sensitive Staphylococcus aureus isolate 5 planktonic cells after 24 hrs by microdilution assay. Type of data set: functional. Conditions: isolate 5, 24 h. The essentials: as §1
Data set [6] has as its system Staphylococcus aureus. Put plainly: Antibacterial activity against methicillin-sensitive Staphylococcus aureus isolate 6 planktonic cells after 24 hrs by microdilution assay. Type of data set: functional. Conditions: isolate 6, 24 h. The essentials:
as §1

Data set [7] relates to Staphylococcus aureus. The data set is described as follows: Ratio of MIC50 for methicillin-sensitive Staphylococcus aureus ATCC 6538 planktonic cells at pH 5 to MIC50 for methicillin-sensitive Staphylococcus aureus ATCC 6538 planktonic cells at pH 7.4. The data set is classed as functional. The essentials:
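Planktonic ATCC 6538 was tested by microdilution in medium adjusted to pH 5 or pH 7.4 with KOH or HCl, with pH checked by universal indicator. MIC50 was determined at each pH.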

In data set [8] the test system is Staphylococcus aureus. Put plainly: Bactericidal activity against methicillin-resistant Staphylococcus aureus MR4-CIPS planktonic cells assessed as reduction in bacterial growth at 7.8 ug/ml after 2 hrs by time kill assay. The data set is classed as functional. The essentials: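 Time-kill per CLSI on planktonic cultures, set up as the microdilution assay: 1 × 10^5 CFU/mL, 37 °C with shaking. A580 is read at 0, 1, 2, 4, 8, 16 and 24 h, and growth is expressed relative to untreated medium + microbes control. Concentrations are parent-antibiotic equivalents.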

In data set [9] the test system is Staphylococcus aureus. Put plainly: Bactericidal activity against Staphylococcus aureus ATCC 6538 biofilm using polystyrene as substrate assessed as reduction in colony forming units after 24 hrs. Type of data set: functional. The essentials:
(§2)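 Biofilms were started from a 1 McFarland suspension, allowed to adhere 4 h at 37 °C on HA discs or polystyrene well bottoms, then rinsed. They were exposed 24 h at 37 °C to TSB containing 0.24–125 mg/L compound. Cells were detached in 0.5% saponin by 1 min vortexing, serially diluted and plated on Columbia (S. aureus) or MacConkey (P. aeruginosa) agar, 37 °C, 24 h. Read-out was mean CFU/mm² ± SEM; HA area was measured by X-ray tomography.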

The test system of data set [10] is Pseudomonas aeruginosa. The data set is described as follows: Bactericidal activity against Pseudomonas aeruginosa ATCC 15442 biofilm using polystyrene as substrate assessed as reduction in colony forming units at 0.24 to 125 ug/ml after 24 hrs. Type of data set: functional. The essentials:
as §2

The test system of data set [11] is Staphylococcus aureus. Put plainly: Bactericidal activity against Staphylococcus aureus ATCC 6538 biofilm using hydroxyapatite as substrate assessed as reduction in colony forming units after 24 hrs. Type of data set: functional. The essentials: as §2
Data set [12] relates to Pseudomonas aeruginosa. Put plainly: Bactericidal activity against Pseudomonas aeruginosa ATCC 15442 biofilm using hydroxyapatite as substrate assessed as reduction in colony forming units at 50 ug/ml at pH 4.8 to 7.4 after 24 hrs. Type of data set: functional.
The subject of data set [13] is Staphylococcus aureus. Put plainly: Antibiofilm activity against Staphylococcus aureus ATCC 6538 assessed as reduction in bacterial adherence to HA at 0.24 to 7.8 ug/ml pretreated with HA for 24 hrs followed by organism inoculation measured after 24 hrs. The data set is classed as functional. The essentials: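 HA spherules (final 10 mg/mL) in TSB were preincubated 24 h at 37 °C with shaking with compound (final 0.12–250 mg/L), then pelleted and the supernatant discarded. They were inoculated with 1 mL S. aureus at 10^5 CFU/mL. A580 was read at 0 and 24 h (37 °C, shaking) against controls without spherules and spherules without compound; spherules were also plated for CFU.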

Data set [14] concerns Staphylococcus aureus. Put plainly: Antibiofilm activity against Staphylococcus aureus ATCC 6538 assessed as CFU counts at 5 ug/mL pretreated with HA for 24 hrs followed by organism inoculation measured after 24 hrs (reference value: 4.5 x 10^10CFU). The data set is classed as functional. The essentials: (§3)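 HA discs were soaked 24 h at 37 °C in 2 mL compound solution, with DMSO or phosphate-buffer controls, then rinsed 3× with sterile water. Discs were inoculated with 2 mL of 0.5 McFarland S. aureus ATCC 6538 for biofilm formation. Biofilm CFU were counted after 24 h growth.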

Data set [15] has as its system Staphylococcus aureus. Put plainly: Antibiofilm activity against Staphylococcus aureus ATCC 6538 assessed as CFU counts at 100 ug/mL pretreated with HA for 24 hrs followed by organism inoculation measured after 24 hrs (reference value: 4.5 x 10^10CFU). The data set is classed as functional. The essentials: as §3
In data set [16] the test system is Staphylococcus aureus. Put plainly: Antibiofilm activity against Staphylococcus aureus ATCC 6538 assessed as CFU counts at 200 ug/mL pretreated with HA for 24 hrs followed by organism inoculation measured after 24 hrs (reference value: 4.5 x 10^10CFU). Type of data set: functional.
For data set [17], the system named is Rattus norvegicus. Put plainly: Toxicity in jawbone peri-implant osteomyelitis Sprague-Dawley rat model infected with Aggregatibacter actinomycetemcomitans assessed as cutaneous injection-site reactions at 0.1 to 10 mg/kg, ip single dose measured after 1 week post pharmacotherapy. The data set is classed as organism-based. Conditions: in vivo, 168 h. The essentials: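 Rats bearing infected palatal implants received i.p. dosing in sterile saline. They were observed during therapy for cutaneous injection-site reactions, inflammation and gross tolerability issues, and were euthanized one week after pharmacotherapy.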

In data set [18] the test system is Rattus norvegicus. The data set is described as follows: Toxicity in jawbone peri-implant osteomyelitis Sprague-Dawley rat model infected with Aggregatibacter actinomycetemcomitans assessed as signs of gross tolerability issue at 0.1 to 10 mg/kg, ip single dose measured after 1 week post pharmacotherapy. The data set is classed as organism-based. Conditions: in vivo, 168 h. The essentials: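 Rats carried two *Aa* (D7S-1) biofilm-coated miniature titanium implants (10^9 CFU) in the palatal bone, one on each side. Dosing began one week after surgery: a single intraperitoneal injection under anesthesia, in sterile physiological saline, with 2 rats per group. Injection-site reactions and gross tolerability were observed during therapy. Animals were euthanized one week after pharmacotherapy.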

Data set [19] has as its system Aggregatibacter actinomycetemcomitans. The data set is described as follows: Antibiofilm activity against Aggregatibacter actinomycetemcomitans infected in jawbone peri-implant osteomyelitis Sprague-Dawley rat model assessed as mean CFU count/gram at 0.3 mg/kg, ip administered 3 times per week measured after 1 week post pharmacotherapy. Type of data set: functional, organism-based. The essentials:
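Rats carried two titanium implants each, preinoculated with A. actinomycetemcomitans D7S-1 biofilm (10^9 CFU), placed bilaterally in palatal bone. One week after surgery, randomized groups received i.p. doses in sterile saline; the negative control was endotoxin-free saline. One week after treatment, 1 cm² peri-implant tissue and bone were homogenized in 0.5% saponin, serially diluted 10-fold and spread-plated on modified TSB (37 °C, 5% CO2, 48 h). Read-out was CFU/g and mean log10 reduction; analysts were blinded.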

In data set [20] the test system is Staphylococcus aureus. Put plainly: Bactericidal activity against methicillin-susceptible Staphylococcus aureus ATCC 6538 planktonic cells assessed as reduction in bacterial growth at 15.6 ug/ml after 2 hrs by time kill assay.

In the case of `O=C(O)c1cn(C2CC2)c2cc(N3CCN(C(=O)Oc4ccc(CC(P(=O)(O)O)P(=O)(O)O)cc4)CC3)c(F)cc2c1=O`, the MIC against Staphylococcus aureus [1] came out at 3.9 µg/mL (≈ 6.1 µM); against Staphylococcus aureus [2] it was 0.49 µg/mL (≈ 0.766 µM); with Staphylococcus aureus [3] it was 0.49 µg/mL (≈ 0.766 µM); in the data set with Staphylococcus aureus [4], 3.9 µg/mL (≈ 6.1 µM); against Staphylococcus aureus [5] it was 1.9 µg/mL (≈ 2.97 µM); in the data set on Staphylococcus aureus [6] it was 7.8 µg/mL (≈ 12.2 µM). For the same compound, the Ratio in the data set with Staphylococcus aureus [7] is 0.5. Also, the result (in the data set on Staphylococcus aureus [8]; in the data set with Pseudomonas aeruginosa [12]; with Staphylococcus aureus [13]; with Staphylococcus aureus [15]; in the data set with Staphylococcus aureus [16]; in data set [19]) was Active. Moreover, the outcome in the data set with Staphylococcus aureus [20] was Active. The MBIC50 in the data set with Staphylococcus aureus [9] was 15.6 to 31.2 µg/mL; with Staphylococcus aureus [11] it was 16 µg/mL. Also, the result with Pseudomonas aeruginosa [10] was inactive. In addition, in the data set with Staphylococcus aureus [11], the MBIC90 is 100 µg/mL. Moreover, the Activity in the data set with Staphylococcus aureus [14] was 3.3 ×10⁹ CFU; in the data set on Rattus norvegicus [17] it was “Non-Toxic”; in the data set with Rattus norvegicus [18] it was “Non-Toxic”.
